Data set [1] concerns the target T1, 5-hydroxytryptamine receptor 2A (Homo sapiens, UniProt P28223). As to the kind of experiment: Displacement of [125I]DOI from human recombinant 5HT2A receptor expressed in HEK293 cells by scintillation counting. It counts as cell-based. The method in brief:
(§1)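 Crude plasma membranes from HEK293 cells stably expressing the human receptor (5–25 μg protein), in 20 mM HEPES pH 7.4 with 10 mM MgCl2. Incubated with 0.5 nM [125I]DOI and test compound (1 pM–10 μM) for 1 h at room temperature; nonspecific binding defined with 10 μM cold DOI. Filtered, washed with ice-cold Tris buffer and scintillation counted in triplicate.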
In general terms: Loss of bound radioactivity is the signal in a displacement assay; it reports binding, not function.

Data set [2] addresses T2, hERG (KCNH2) (Homo sapiens, UniProt Q12809). As to the kind of experiment: Inhibition of human ERG at 1 uM by patch clamp assay.
Data set [3] concerns the target T3, 5-hydroxytryptamine receptor 2C (Homo sapiens, UniProt P28335).
T3 sequence (P28335 whole entry): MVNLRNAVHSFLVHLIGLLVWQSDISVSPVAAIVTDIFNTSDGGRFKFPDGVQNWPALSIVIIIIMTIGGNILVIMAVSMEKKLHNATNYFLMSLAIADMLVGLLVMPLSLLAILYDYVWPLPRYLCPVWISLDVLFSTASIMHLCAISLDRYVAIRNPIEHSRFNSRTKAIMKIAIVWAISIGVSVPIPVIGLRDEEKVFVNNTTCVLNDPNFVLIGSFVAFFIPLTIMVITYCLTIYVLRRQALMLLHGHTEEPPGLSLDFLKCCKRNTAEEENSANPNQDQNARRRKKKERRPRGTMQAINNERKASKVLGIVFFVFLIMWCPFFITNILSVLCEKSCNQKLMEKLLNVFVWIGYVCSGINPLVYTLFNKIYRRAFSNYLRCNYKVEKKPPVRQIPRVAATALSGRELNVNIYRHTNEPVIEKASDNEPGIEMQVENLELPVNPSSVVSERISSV
Nature of the data set: Displacement of [125I]DOI from human recombinant 5HT2C receptor expressed in HEK293 cells by scintillation counting. It counts as cell-based. The method in brief:
as §1

The nature of data set [4]: Antiplatelet activity in human platelet rich plasma assessed as inhibition of ADP-induced aggregation preincubated for 1 min before 5-HT and ADP challenge measured after 3 mins by turbidimetry.
A short description of data set [5]: Half life in Sprague-Dawley rat at 10 mg/kg, po by HPLC/MS/MS analysis. Details: dose 10 mg/kg, route oral. The following applies: in vivo. It counts as ADME, organism-based. The method in brief:
(§2)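 Male rats fasted overnight before oral dosing; 10 mg/kg po and 2 mg/kg iv in 80% PEG400/20% phosphate buffered saline. Jugular vein blood was sampled at 0.25–21 h over 24 h, and heparin plasma was assayed by HPLC/MS/MS (MRM, positive electrospray, internal standard; LLOQ 1 ng/mL, ULOQ 2000 ng/mL). %F is taken relative to the 2 mg/kg iv dose. Mean of n = 3 animals.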

Data set [6] in a line: Volume of distribution at steady state in Sprague-Dawley rat at 2 mg/kg, iv after 24 hrs by HPLC/MS/MS analysis. It counts as ADME, organism-based. Details: dose 2 mg/kg, route intravenous. The following applies: in vivo, read-out: Vdss. The method in brief:
as §2

The target of data set [7] is Voltage-gated inwardly rectifying potassium channel KCNH2 (Homo sapiens, UniProt Q12809). As to the kind of experiment: Inhibition of human ERG by patch clamp assay. In general terms: The patch-clamp technique gives a direct electrical read-out from membranes.
The nature of data set [8]: Total clearance in Sprague-Dawley rat at 2 mg/kg, iv after 24 hrs by HPLC/MS/MS analysis. The note with it: in vivo. It counts as ADME, organism-based. Further details: dose 2 mg/kg, route intravenous. The method in brief: as §2
Data set [9] in a line: AUC (0 to last) in Sprague-Dawley rat at 10 mg/kg, po after 24 hrs by HPLC/MS/MS analysis. It counts as ADME, organism-based. Details: time 0 - last, dose 10 mg/kg, route oral. The note with it: plasma. Put shortly: as §2
Data set [10] can be described thus: Bioavailability in Sprague-Dawley rat at 2 mg/kg, iv after 24 hrs by HPLC/MS/MS analysis. The note with it: in vivo. It counts as ADME, organism-based. Put shortly:
as §2

Data set [11] can be described thus: Cmax in Sprague-Dawley rat at 10 mg/kg, po after 24 hrs by HPLC/MS/MS assay. It counts as ADME, organism-based. Further details: dose 10 mg/kg, route oral. The note with it: in vivo. Put shortly:
as §2

Data set [12] has as its target T2, hERG (KCNH2). As to the kind of experiment: Inhibition of human ERG at 3 uM by patch clamp assay.
The target of data set [13] is T1, 5-hydroxytryptamine receptor 2A. As to the kind of experiment: Inverse agonist activity at human 5HT2A receptor expressed in HEK293 cells assessed as inhibition of inositol phosphate accumulation. It counts as functional, cell-based.

Molecules are shown by their SMILES.

20 molecules from ChEMBL document CHEMBL1155506 (J Med Chem, 2010) can be followed below.

T2 sequence (Q12809 whole entry): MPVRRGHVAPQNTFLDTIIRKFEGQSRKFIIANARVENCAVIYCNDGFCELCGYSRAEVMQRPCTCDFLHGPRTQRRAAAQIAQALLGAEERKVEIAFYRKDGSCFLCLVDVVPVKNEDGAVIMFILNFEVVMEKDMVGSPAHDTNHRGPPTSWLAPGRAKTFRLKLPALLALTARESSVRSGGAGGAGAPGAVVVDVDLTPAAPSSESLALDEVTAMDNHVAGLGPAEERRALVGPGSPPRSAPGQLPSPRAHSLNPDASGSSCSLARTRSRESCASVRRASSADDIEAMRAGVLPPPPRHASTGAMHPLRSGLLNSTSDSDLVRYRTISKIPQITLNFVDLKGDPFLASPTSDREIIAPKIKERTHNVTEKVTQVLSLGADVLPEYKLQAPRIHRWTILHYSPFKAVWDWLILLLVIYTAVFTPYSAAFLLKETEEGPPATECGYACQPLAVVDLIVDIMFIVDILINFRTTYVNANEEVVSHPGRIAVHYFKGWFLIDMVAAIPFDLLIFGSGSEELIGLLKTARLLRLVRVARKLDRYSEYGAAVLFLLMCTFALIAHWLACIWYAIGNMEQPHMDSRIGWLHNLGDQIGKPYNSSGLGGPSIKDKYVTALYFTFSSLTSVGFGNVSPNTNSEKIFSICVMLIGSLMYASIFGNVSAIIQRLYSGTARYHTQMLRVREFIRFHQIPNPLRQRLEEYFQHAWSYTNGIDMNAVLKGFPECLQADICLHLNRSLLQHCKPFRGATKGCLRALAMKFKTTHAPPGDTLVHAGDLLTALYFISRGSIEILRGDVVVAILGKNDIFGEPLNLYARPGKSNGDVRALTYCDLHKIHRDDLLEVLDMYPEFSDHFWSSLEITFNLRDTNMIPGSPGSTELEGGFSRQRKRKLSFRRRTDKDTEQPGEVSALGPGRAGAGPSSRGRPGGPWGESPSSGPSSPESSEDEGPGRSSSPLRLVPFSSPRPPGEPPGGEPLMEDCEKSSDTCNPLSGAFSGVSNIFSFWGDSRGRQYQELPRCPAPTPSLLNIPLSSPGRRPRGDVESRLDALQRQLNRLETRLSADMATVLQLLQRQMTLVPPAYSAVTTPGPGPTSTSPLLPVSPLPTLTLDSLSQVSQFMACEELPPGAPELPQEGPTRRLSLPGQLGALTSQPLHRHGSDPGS
T1 sequence (P28223 whole entry): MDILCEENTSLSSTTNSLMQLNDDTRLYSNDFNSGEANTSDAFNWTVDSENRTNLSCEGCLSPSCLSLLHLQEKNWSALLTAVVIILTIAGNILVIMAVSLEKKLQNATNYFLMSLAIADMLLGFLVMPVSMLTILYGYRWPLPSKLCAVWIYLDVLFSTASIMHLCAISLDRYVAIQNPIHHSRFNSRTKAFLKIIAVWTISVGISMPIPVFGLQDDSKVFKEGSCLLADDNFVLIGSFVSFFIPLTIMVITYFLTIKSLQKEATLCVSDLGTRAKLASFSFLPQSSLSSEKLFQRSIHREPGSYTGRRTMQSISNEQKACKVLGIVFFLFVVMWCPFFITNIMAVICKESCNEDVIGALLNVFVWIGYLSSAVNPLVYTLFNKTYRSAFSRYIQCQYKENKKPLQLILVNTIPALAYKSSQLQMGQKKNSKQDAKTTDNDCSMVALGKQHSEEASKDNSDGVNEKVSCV
Sequence of Voltage-gated inwardly rectifying potassium channel KCNH2 (Q12809 whole entry): as the sequence (Q12809 whole entry) above

With `Cn1nccc1-c1cc(NC(=O)c2ccc(C(F)(F)F)cc2)ccc1OCCN1CCOCC1`, the Ki (commonly a measure of affinity in units of concentration, obtained from inhibition or displacement) was determined as 2.4 nM in data set [1] and 5.9 µM in [3]. Further, the inhibition (in general, the share of the control response that was lost under treatment) at 1 µM against hERG (KCNH2) [2] was 33%. Also, in [4], the 50% inhibitory concentration (IC50) (usually the concentration at which inhibition is half-maximal) was 61 nM.
`Cn1nccc1-c1cc(NC(=O)c2ccc(F)cc2F)ccc1OCCN1CCOCC1`: the half-life (usually the time in which the quantity being followed falls by half) in data set [5] was 90 min. Moreover, the Vd in data set [6] was 11.7 L/kg. Moreover, the inhibition constant (Ki) is 8.6 nM in [1] and greater than 10 µM in data set [3]. Moreover, the concentration for half-maximal inhibition (IC50) in data set [7] was 4.1 µM; in [4] it was 27 nM. The clearance (usually the rate of elimination divided by the concentration) in data set [8] is 233 mL/min/kg. Moreover, the AUC(0-t) (commonly exposure summed from dosing to a finite time, without extrapolation to infinity) at 24 h in data set [9] stood at 171 ng·h/mL. Moreover, the bioavailability (in general, the share of a dose that reaches the circulation, judged against a reference dose that is usually intravenous) in [10] is 22%. Besides, the peak concentration (Cmax) (commonly the highest concentration seen after dosing) in [11] is 56 ng/mL. At hERG (KCNH2) [2], this molecule came in with an inhibition at 1 µM of 16%.
For `COc1cccc(C(=O)Nc2ccc(OCCN)c(-c3ccnn3C)c2)c1`, the Ki in data set [1] was 2.2 nM; in data set [3], 2.35 µM. Also, the inhibition at 3 µM at hERG (KCNH2) [12] worked out at 22%. For the same molecule, in data set [4], the IC50 was 6.9 nM.
Regarding `Cn1nccc1-c1cc(NC(=O)c2ccc(F)cc2)ccc1OCCN1CCOCC1`, the Ki in [1] is 18 nM; in data set [3] it was greater than 10 µM. In addition, the IC50 in [4] came out at 100 nM.
In the case of `COc1cccc(C(=O)Nc2ccc(OCCN3CCN(C(N)=O)CC3)c(-c3ccnn3C)c2)c1`, the values for the Ki in data set [1] and in data set [3] were 5.1 nM and 5.89 µM, respectively. The inhibition at 3 µM on hERG (KCNH2) [12] was found to be 17%. Moreover, the 50% inhibitory concentration (IC50) in [4] is 57 nM.
As to `Cn1nccc1-c1cc(NC(=O)c2cccc(C(F)(F)F)c2)ccc1OCCN1CCCC1`, the values for the Ki in [1] and in data set [3] were 0.6 nM and 1.14 µM, respectively. Further, the IC50 was determined as 23 nM in [13] and 3.2 nM in data set [4]. Moreover, testing at 1 µM against hERG (KCNH2) [2] gave an inhibition of 80%.
Turning to `Cn1nccc1-c1cc(NC(=O)c2cccc(F)c2)ccc1OCCN1CCOCC1`, the values for the inhibition constant (Ki) in data set [1] and in [3] were 5.1 nM and greater than 10 µM, respectively. Moreover, the inhibition at 3 µM against hERG (KCNH2) [12] stood at 43%. Also, the half-maximal inhibitory concentration (IC50) in [4] turned out to be 86 nM.
The like results for `Cn1ncc(Cl)c1-c1cc(NC(=O)c2cccc(F)c2)ccc1OCCN1CCOCC1` were, in that order, 0.6 nM, 3.38 µM, 46% and 22 nM.
With `CC(=O)N1CCN(CCOc2ccc(NC(=O)c3cccc(C(F)(F)F)c3)cc2-c2ccnn2C)CC1`, the Ki was 4.3 nM in data set [1] and 5.61 µM in [3]. In addition, the inhibition at 3 µM against hERG (KCNH2) [12] was 75%. For the same molecule, the concentration for half-maximal inhibition (IC50) in [4] was 145 nM.
The like results for `Cn1ncc(Cl)c1-c1cc(NC(=O)c2cccc(C(F)(F)F)c2)ccc1OCCN1CCNC(=O)C1` were, in that order, 5.3 nM, greater than 10 µM, 53% and 127 nM.
The matching figures for `Cn1nccc1-c1cc(NC(=O)c2ccc(F)c(F)c2)ccc1OCCN1CCOCC1`: 4.1 nM, greater than 10 µM, 56% and 29 nM.
The matching figures for `COc1cccc(C(=O)Nc2ccc(OCCN3CCN(C(C)=O)CC3)c(-c3ccnn3C)c2)c1`: 4.5 nM, greater than 10 µM, 24% and 77 nM.
Turning to `Cn1nccc1-c1cc(NC(=O)c2cccc(C(F)(F)F)c2)ccc1OCCN1CCNC(=O)C1`, the Ki was 287 nM in [1] and greater than 10 µM in data set [3].
Turning to `Cn1nccc1-c1cc(NC(=O)c2ccc(C(F)(F)F)cc2)ccc1OCCN1CCCC1`, the half-life in data set [5] is 168 min. In addition, in data set [6], the Vd worked out at 5.4 L/kg. Further, the inhibitory constant (Ki) in data set [1] stood at 1.9 nM; in [3] it was 0.225 µM. In data set [8], the clearance is 18.3 mL/min/kg. The molecule further registered an exposure AUC(0-t) at 24 h in [9] of 3830 ng·h/mL. In addition, the bioavailability in data set [10] stood at 43%. For the same molecule, the Cmax in [11] is 453 ng/mL. This molecule had an inhibition at 1 µM at hERG (KCNH2) [2] of 66%. In addition, in [4], the IC50 was 2 nM.
For `COc1cccc(C(=O)Nc2ccc(OCCNCCO)c(-c3ccnn3C)c2)c1`, the Ki in [1] stood at 1.8 nM; in [3], 5.87 µM. Besides, on hERG (KCNH2) [12], the inhibition at 3 µM came to 36%. For the same molecule, the IC50 in data set [4] turned out to be 5.8 nM.
The like results for `Cn1nccc1-c1cc(NC(=O)c2cccc(C(F)(F)F)c2)ccc1OCCN1CCC(F)(F)C1` were, in that order, 12 nM, 9.25 µM, 50% and 189 nM.
`COc1cccc(C(=O)Nc2ccc(OCCN3CCN(S(C)(=O)=O)CC3)c(-c3ccnn3C)c2)c1`: the Ki in data set [1] is 28 nM; in data set [3] it was greater than 10 µM. At hERG (KCNH2) [12], 3 µM produced 23% inhibition.
Consider `Cn1nccc1-c1cc(NC(=O)c2cccc(C(F)(F)F)c2)ccc1OCCN1CCOCC1`, for which the half-life in data set [5] was 108 min. The Vd in data set [6] came to 5.1 L/kg. Also, the Ki in [1] was 0.7 nM; in [3], greater than 10 µM. In data set [8], this molecule gave a clearance of 160 mL/min/kg. The AUC(0-t) at 24 h in data set [9] came out at 288 ng·h/mL. Moreover, the bioavailability in [10] worked out at 27%. This molecule had a Cmax in data set [11] of 202 ng/mL. The IC50 in [4] turned out to be 18 nM.
For `CC(=O)N1CCN(CCOc2ccc(NC(=O)c3cccc(F)c3)cc2-c2c(Cl)cnn2C)CC1`, the inhibition constant (Ki) was found to be 2.2 nM in [1] and 8.6 µM in data set [3]. This molecule gave an inhibition at 3 µM against hERG (KCNH2) [12] of 43%. Further, in [4], the IC50 came to 70 nM.
`CC(=O)N1CCN(CCOc2ccc(NC(=O)c3cccc(F)c3)cc2-c2ccnn2C)CC1`: the Ki in data set [1] is 15 nM; in data set [3], greater than 10 µM. Moreover, the IC50 in data set [4] amounted to 40 nM.
